The results in this text go back to ChEMBL document CHEMBL1133549, “N4-(omega-Aminoalkyl)-1-[(omega-aminoalkyl)amino]-4- acridinecarboxamides: novel, potent, cytotoxic, and DNA-binding agents” (J Med Chem, 2000).

Assay [1] deals with A2780cisR. As to the kind of experiment: The compound was tested for cytotoxic activity against A2780cisR cell line(human ovarian carcinoma ). It is filed as functional, cell-based. The method in brief:
(§1)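 Human ovarian carcinoma cells (100–5000) were plated and allowed to adhere overnight. Drug was diluted from DMSO stock into aqueous solution at pH 7.0 and applied continuously for 96 h at 37 °C. Growth was read by SRB protein staining. IC50 is 50% growth inhibition versus drug-free controls, from a representative experiment with 4 replicate wells per concentration and 8 control wells.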

The subject of assay [2] is CH1. As to the kind of experiment: (§2) The compound was tested for cytotoxic activity against CH1/Cs cell line(human ovarian carcinoma). It is filed as functional, cell-based. Put shortly:
as §1

For assay [3], the system named is A2780. As to the kind of experiment: The compound was tested for cytotoxic activity against A2780 cell line(human ovarian carcinoma ). Type of assay: functional, cell-based. The method in brief:
as §1

The test system of assay [4] is CH1. As to the kind of experiment: The compound was tested for cytotoxic activity against CH1 cell line(human ovarian carcinoma ). Type of assay: functional, cell-based. Put shortly:
as §1

A further assay has as its system SK-OV-3. As to the kind of experiment: The compound was tested for cytotoxic activity against SKOV-3 cell line(human ovarian carcinoma ). It is filed as functional, cell-based. Put shortly: as §1
The subject of another assay is HT-29. In words: The compound was tested for cytotoxic activity against HT-29 cell line(human colon adeno carcinoma). Type of assay: functional, cell-based. The method in brief: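 HT29 colon adenocarcinoma cells at 2.5×10^4 cells/mL received drug under protracted exposure for 144 h. Assays were run in triplicate.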
Assay [5] deals with Nucleic Acid. In words: Binding affinity against GC from [poly(dG-dC)]2. Type of assay: nucleic-acid assay. Put shortly:
(§3)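 Ethidium displacement measured fluorometrically at 20 °C (excitation 546 nm, emission 595 nm). Buffer was 10 mM Na2HPO4, 10 mM NaH2PO4, 1 mM EDTA, pH 7.0, with 1.26 µM ethidium bromide and 1 µM of CT-DNA, [poly(dA-dT)]2 or [poly(dG-dC)]2. Drug was added serially from a ~5 mM DMSO stock. C50 (50% loss of bound-ethidium fluorescence) is the mean of three determinations. Kapp = 1.26/C50 × 10^7.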

The test system of assay [6] is Nucleic Acid. As to the kind of experiment: Tested for binding affinity against AT from [poly(dA-dT)]2. It is filed as nucleic-acid assay. Put shortly:
as §3

Assay [7] deals with Nucleic Acid. As to the kind of experiment: Binding affinity against CT-DNA from calf thymus DNA. Particulars: Bos taurus. Type of assay: nucleic-acid assay. The method in brief: as §3
Assay [8] in a line: as §2. Type of assay: functional, cell-based. Put shortly: as §1
Assay [9] deals with A2780. In words: The compound was tested for cytotoxic activity against A2780/Cs cell line(human ovarian carcinoma. It is filed as functional, cell-based. Put shortly:
as §1

Assay [10] relates to A2780cisR. As to the kind of experiment: The compound was tested for cytotoxic activity against A2780cisR cell line(human ovarian carcinoma. It is filed as functional, cell-based. The method in brief: as §1
The subject of assay [11] is A2780cisR. As to the kind of experiment: The compound was tested for cytotoxic activity against A2780cisR cell line(human ovarian carcinoma). Type of assay: functional, cell-based. The method in brief: as §1

On to `COc1cccc2c1C(=O)c1c(O)c3c(c(O)c1C2=O)C[C@@](O)(C(=O)CO)C[C@@H]3O[C@H]1C[C@H](N)[C@H](O)[C@H](C)O1` [DOXORUBICIN], for which the IC50 in the assay on A2780cisR [1] (Homo sapiens, A2780cisR) amounted to 0.017 µM; in the assay on CH1 [2], 0.45 µM.

Turning to `CN(C)CCNC(=O)c1ccc(NCCN(C)C)c2cc3cc(N)ccc3nc12` [listing 1 of 3 here], the half-inhibitory concentration (IC50) with A2780 [3] stood at 0.32 µM; with CH1 [4] it was 0.089 µM; with SK-OV-3 it was 0.155 µM; in the assay on A2780cisR [1] (Homo sapiens, A2780cisR), 0.365 µM; with CH1 [2], 0.1 µM; with HT-29 it was 0.7 µM.

Consider `O=C(NCCN1CCOCC1)c1ccc(NCCN2CCOCC2)c2cc3ccccc3nc12`, for which the results for the K app in the assay on Nucleic Acid [5], in the assay on Nucleic Acid [6] and in the assay on Nucleic Acid [7] were 3e+06 M⁻¹, 5e+06 M⁻¹ and 4.4e+06 M⁻¹, respectively. Also, the IC50 with A2780 [3] stood at 2.3 µM; with CH1 [4] it was 1.85 µM; in the assay with SK-OV-3 it was 3.2 µM; in the assay with A2780cisR [1], 2.5 µM; in [8] it was 2.15 µM; with HT-29, 2.7 µM.

Take `CN(C)CCNC(=O)c1ccc(NCCN(C)C)c2c(=O)c3ccccc3[nH]c12`: the IC50 was 0.015 µM in the assay on A2780 [3], 0.02 µM with CH1 [4], 0.4 µM in the assay on SK-OV-3 and 0.094 µM in the assay with HT-29. The molecule further had a K app in the assay on Nucleic Acid [7] of 3.7e+07 M⁻¹.

Turning to `CN(C)CCNC(=O)c1ccc(NCCN(C)C)c2cc3ccccc3nc12`, the IC50 with A2780 [9] was 0.007 µM; in the assay on A2780 [3] it was 0.0043 µM; in the assay on CH1 [4] it was 0.007 µM; in the assay with SK-OV-3 it was 0.11 µM; in [8], 0.005 µM; in the assay with HT-29, 0.007 µM. Moreover, the results for the K app with Nucleic Acid [5], with Nucleic Acid [6] and with Nucleic Acid [7] were 2.3e+08 M⁻¹, 2.8e+07 M⁻¹ and 1.5e+09 M⁻¹, respectively.

On to `CN(C)CCNC(=O)c1ccc(NCCN(C)C)c2cc3cc(O)ccc3nc12`, for which the K app came out at 1e+08 M⁻¹ in the assay with Nucleic Acid [5], 3.1e+07 M⁻¹ in the assay with Nucleic Acid [6] and 2.9e+08 M⁻¹ with Nucleic Acid [7]. For the same molecule, the IC50 turned out to be 0.11 µM in the assay on A2780 [3]; 0.15 µM with CH1 [4]; 0.9 µM in the assay on SK-OV-3; 0.19 µM in the assay with A2780cisR [1]; 0.2 µM in assay [8]; 0.85 µM with HT-29.

For the molecule `O=C(NCCN1CCCCC1)c1ccc(NCCN2CCCCC2)c2cc3ccccc3nc12`, the figures for the K app in the assay on Nucleic Acid [5], in the assay on Nucleic Acid [6] and with Nucleic Acid [7] were 6.3e+07 M⁻¹, 2.7e+07 M⁻¹ and 3.4e+07 M⁻¹, respectively. Also, the IC50 in the assay on A2780 [3] is 0.1 µM; in the assay on CH1 [4] it was 0.135 µM; with SK-OV-3 it was 0.14 µM; in the assay on A2780cisR [1], 0.12 µM; in assay [8] it was 0.11 µM; with HT-29 it was 0.44 µM.

For `CN(C)CCNC(=O)c1ccc(NCCNCCO)c2cc3ccccc3nc12`, the K app in the assay with Nucleic Acid [5] came out at 3e+08 M⁻¹; in the assay with Nucleic Acid [6], 4.5e+07 M⁻¹; in the assay with Nucleic Acid [7], 9.9e+07 M⁻¹. For the same molecule, the IC50 with A2780 [3] amounted to 0.085 µM; in the assay with CH1 [4], 0.052 µM; with SK-OV-3 it was 0.24 µM; in the assay on A2780cisR [1], 0.091 µM; in assay [8], 0.046 µM; in the assay with HT-29 it was 0.1 µM.

Regarding `CN(C)CCCNC(=O)c1ccc(NCCCN(C)C)c2cc3ccccc3nc12` [listing 1 of 2 here], the half-maximal inhibitory concentration (IC50) in the assay with A2780 [9] worked out at 1.25 µM; in the assay with A2780 [3], 1.95 µM; with CH1 [4], 0.86 µM; with SK-OV-3, 0.66 µM; in assay [8] it was 0.53 µM; in the assay on HT-29, 0.71 µM.

With `NCCNC(=O)c1ccc(NCCN)c2cc3ccccc3nc12`, the K app in the assay on Nucleic Acid [5] was determined as 5.6e+07 M⁻¹; in the assay with Nucleic Acid [6] it was 2.2e+07 M⁻¹; in the assay on Nucleic Acid [7], 8.5e+07 M⁻¹. The IC50 in the assay with A2780 [3] worked out at 12 µM; with CH1 [4], 1.2 µM; in the assay with SK-OV-3 it was 12 µM; in the assay on A2780cisR [1] it was 3.15 µM; in assay [8], 1.55 µM; in the assay on HT-29 it was 6.94 µM.

In the case of `CN(C)CCNC(=O)c1ccc(NCCN(C)C)c2cc3cc(N)ccc3nc12` [listing 2 of 3 here], the K app with Nucleic Acid [5] was 4.1e+08 M⁻¹; in the assay on Nucleic Acid [6], 2.8e+08 M⁻¹; in the assay on Nucleic Acid [7], 1.4e+09 M⁻¹.

Turning to `CN(C)CCNC(=O)c1cccc2cc3ccccc3nc12`, the K app in the assay with Nucleic Acid [5] stood at 1e+06 M⁻¹; with Nucleic Acid [6], 1.4e+06 M⁻¹; in the assay with Nucleic Acid [7] it was 1.1e+06 M⁻¹. In addition, the IC50 amounted to 0.51 µM in the assay with A2780 [3]; 0.48 µM in the assay on CH1 [4]; 0.98 µM with SK-OV-3; 0.57 µM in the assay with A2780cisR [1]; 0.53 µM in assay [8]; 0.99 µM in the assay with HT-29.

`CN(C)CCNC(=O)c1ccc(NCCN(C)C)c2cc3cc(N)ccc3nc12` [listing 3 of 3 here]: the IC50 with A2780 [3] turned out to be 0.32 µM; in the assay on CH1 [4], 0.089 µM; in the assay with SK-OV-3, 0.155 µM; with A2780cisR [1], 0.365 µM; in the assay with CH1 [2], 0.1 µM; in the assay with HT-29, 0.7 µM.

Take `CN(C)CCCNC(=O)c1ccc(NCCCN(C)C)c2cc3ccccc3nc12` [listing 2 of 2 here]: the IC50 with A2780 [3] was 1.95 µM; in the assay with CH1 [4], 0.86 µM; with SK-OV-3 it was 0.66 µM; in the assay with A2780cisR [1] (Homo sapiens, A2780cisR) it was 1.25 µM; in the assay on CH1 [2] it was 0.53 µM; in the assay with HT-29, 0.71 µM.

As for `CN(C)CCNC(=O)c1ccc(Cl)c2cc3ccccc3nc12`, the 50% inhibitory concentration (IC50) with A2780 [3] was found to be 2.05 µM; in the assay on CH1 [4], 1.75 µM; with SK-OV-3, 3.3 µM; in the assay with A2780cisR [1], 2.04 µM; in assay [8] it was 1.9 µM; in the assay with HT-29 it was 0.79 µM.

As to `CCN(CC)CCNC(=O)c1ccc(NCCN(CC)CC)c2cc3ccccc3nc12`, the K app with Nucleic Acid [5] came to 9.1e+07 M⁻¹; in the assay on Nucleic Acid [6], 1.7e+07 M⁻¹; in the assay on Nucleic Acid [7] it was 1.5e+08 M⁻¹. For the same molecule, the IC50 is 0.415 µM with A2780 [3]; 0.185 µM with CH1 [4]; 0.475 µM in the assay with A2780cisR [10]; 0.5 µM in the assay with SK-OV-3; 0.375 µM in assay [8]; 0.58 µM with HT-29.

For the molecule `COc1ccc2nc3c(C(=O)NCCN(C)C)ccc(NCCN(C)C)c3cc2c1`, the K app with Nucleic Acid [5] worked out at 5.9e+07 M⁻¹; with Nucleic Acid [6], 1.4e+07 M⁻¹; with Nucleic Acid [7] it was 1.9e+07 M⁻¹. The IC50 with A2780 [3] worked out at 0.096 µM; in the assay with CH1 [4], 0.05 µM; in the assay with SK-OV-3, 0.06 µM; in the assay with A2780cisR [11], 0.125 µM; in [8], 0.044 µM; in the assay on HT-29, 0.56 µM.

In the assay with A2780cisR [1] (a2780cisr), CISPLATIN registered a half-maximal inhibitory concentration (IC50) of 3.4 µM.
